How the values were obtained:
Homo sapiens [1] = species on record: Homo sapiens; assay: Ratio of EC50 for human S1P3 receptor to EC50 for human S1P1 receptor
[2] = target: Sphingosine 1-phosphate receptor 5 (Homo sapiens, UniProt Q9H228); assay: Displacement of [33P]sphingosine-1-phosphate from human S1P5 receptor
[3] = target: T1, Sphingosine 1-phosphate receptor 3 (Homo sapiens, UniProt Q99500); assay: Agonist activity at human S1P3 receptor assessed as stimulation of [35S]GTPgammaS binding; assay type: functional
[4] = target: T2, Sphingosine 1-phosphate receptor 1 (Homo sapiens, UniProt P21453); assay: Agonist activity at human S1P1 receptor assessed as stimulation of [35S]GTPgammaS binding; assay type: functional
[5] = target: T1, Sphingosine 1-phosphate receptor 3; assay: Displacement of [33P]sphingosine-1-phosphate from human S1P3 receptor
[6] = target: T3, Sphingosine 1-phosphate receptor 4 (Homo sapiens, UniProt O95977); assay: Displacement of [33P]sphingosine-1-phosphate from human S1P4 receptor
T3 sequence (O95977 whole entry): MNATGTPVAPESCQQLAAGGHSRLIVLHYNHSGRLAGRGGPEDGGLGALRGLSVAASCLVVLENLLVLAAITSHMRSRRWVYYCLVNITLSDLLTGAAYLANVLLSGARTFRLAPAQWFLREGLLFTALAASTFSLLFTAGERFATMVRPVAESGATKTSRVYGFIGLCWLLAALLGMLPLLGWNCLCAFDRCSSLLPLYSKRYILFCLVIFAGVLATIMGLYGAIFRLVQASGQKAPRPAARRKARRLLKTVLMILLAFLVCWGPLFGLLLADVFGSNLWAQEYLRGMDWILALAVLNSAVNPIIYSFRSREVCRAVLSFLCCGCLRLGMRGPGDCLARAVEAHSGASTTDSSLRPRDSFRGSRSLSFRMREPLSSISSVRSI

[7] = target: T2, Sphingosine 1-phosphate receptor 1; assay: Displacement of [33P]sphingosine-1-phosphate from human S1P1 receptor
Homo sapiens [8] = species on record: Homo sapiens; assay: Ratio of IC50 for human S1P3 receptor to IC50 for human S1P1 receptor
Mus musculus [9] = assay: Immunomodulatory activity in C57BL/6 mouse assessed as lymphopenia at 10 mg/kg, po after 6 hrs by complete blood count analysis; assay type: functional
Method in brief: (§1)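 Mice dosed orally with compound in 3% BSA vehicle; vehicle-only control group. Doses 0.3–10 mg/kg. At 6 h, isoflurane anesthesia, about 250 µl retro-orbital blood collected into EDTA tubes, mixed with anticoagulant, kept on tilt table, then complete blood count. Percent lymphopenia reported.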

Mus musculus [10] = assay: Immunomodulatory activity in po dosed C57BL/6 mouse assessed as lymphopenia after 6 hrs by complete blood count analysis; assay type: functional, organism-based; method in brief: as §1

T2 sequence (P21453 whole entry): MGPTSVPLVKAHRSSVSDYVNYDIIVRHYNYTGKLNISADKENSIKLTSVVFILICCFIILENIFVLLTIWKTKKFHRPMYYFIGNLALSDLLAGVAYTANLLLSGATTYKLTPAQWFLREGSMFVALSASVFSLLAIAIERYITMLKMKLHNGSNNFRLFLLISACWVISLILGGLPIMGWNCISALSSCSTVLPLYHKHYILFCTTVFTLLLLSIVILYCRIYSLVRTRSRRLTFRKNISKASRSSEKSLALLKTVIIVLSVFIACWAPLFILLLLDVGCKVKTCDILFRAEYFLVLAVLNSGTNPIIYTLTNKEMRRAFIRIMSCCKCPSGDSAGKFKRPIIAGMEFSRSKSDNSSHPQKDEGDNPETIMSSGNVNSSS
Sequence of Sphingosine 1-phosphate receptor 5 (Q9H228 whole entry): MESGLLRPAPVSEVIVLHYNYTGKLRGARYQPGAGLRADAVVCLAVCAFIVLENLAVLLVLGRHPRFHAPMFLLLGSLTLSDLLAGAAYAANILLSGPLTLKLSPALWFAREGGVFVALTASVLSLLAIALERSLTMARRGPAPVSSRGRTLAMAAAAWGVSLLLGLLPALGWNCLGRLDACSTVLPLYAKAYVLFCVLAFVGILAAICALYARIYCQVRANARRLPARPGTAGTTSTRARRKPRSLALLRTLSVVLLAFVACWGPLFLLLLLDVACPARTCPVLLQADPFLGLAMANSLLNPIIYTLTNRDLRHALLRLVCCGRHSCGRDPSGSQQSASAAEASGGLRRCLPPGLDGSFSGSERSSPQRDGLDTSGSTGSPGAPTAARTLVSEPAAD
T1 sequence (Q99500 whole entry): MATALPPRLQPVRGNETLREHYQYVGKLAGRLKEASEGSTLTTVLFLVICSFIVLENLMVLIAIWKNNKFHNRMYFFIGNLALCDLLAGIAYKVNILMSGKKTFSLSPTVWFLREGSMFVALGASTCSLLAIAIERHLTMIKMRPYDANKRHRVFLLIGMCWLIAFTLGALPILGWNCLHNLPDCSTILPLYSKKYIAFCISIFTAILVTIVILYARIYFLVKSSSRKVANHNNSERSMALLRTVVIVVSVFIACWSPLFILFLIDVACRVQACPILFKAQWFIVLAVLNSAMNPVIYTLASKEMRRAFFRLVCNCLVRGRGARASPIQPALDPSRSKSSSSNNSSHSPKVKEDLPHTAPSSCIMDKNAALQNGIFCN

Ratio EC50 (Homo sapiens [1])	IC50 [2] [nM]	EC50 [3] [nM]	EC50 [4] [nM]	IC50 [5] [nM]	IC50 [6] [nM]	IC50 [7] [nM]	Ratio IC50 (Homo sapiens [8])	Compound	Activity (Mus musculus [9]) [%]	Activity (Mus musculus [10])
9.2	6.9	10.1	1.1	5.9	3.5	0.14	42	CCCCCCCCOc1ccc(NC(=O)[C@@](C)(N)COP(=O)(O)O)cc1F		
								CCCCCCCCOc1ccc(-c2c[nH]c([C@@](C)(N)CO)n2)cc1F	70	
24	1.1	10.8	0.45	5.8	1.9	0.35	16.5	CCCCCCCCOc1ccc(-c2c[nH]c([C@@](C)(N)COP(=O)(O)O)n2)cc1F		
4.7	3.2	9.8	2.1	3.6	1.8	0.35	10.2	CCCCCCCCOc1ccc(NC(=O)[C@@](C)(N)COP(=O)(O)O)c(F)c1		
								CCCCCCCCc1ccc(NC(=O)[C@@](C)(N)CO)cc1	36	
								CCCCCCCCOc1ccc(NC(=O)[C@@](C)(N)CO)cc1	78	Dose-dependent effect
								CCCCCCCCOc1ccc(NC(=O)[C@@](C)(N)CO)c(F)c1	66	
								CCCCCCCCOc1ccc(NC(=O)[C@@](C)(N)CO)cc1F	65	
								CCCCCCCOc1ccc(NC(=O)[C@@](C)(N)CO)cc1	72	
								CCCCCCCCOc1ccc(-c2c[nH]c([C@@](C)(N)CO)n2)c(F)c1	81	
6.9	8.8	16.3	2.4	5.9	4	0.73	8.1	CCCCCCCCOc1ccc(NC(=O)[C@@](C)(N)COP(=O)(O)O)cc1		
								CCCCCCCOc1ccc(-c2c[nH]c([C@@](C)(N)CO)n2)cc1	74	
26.9	1.4	14.8	0.55	5.3	1.1	0.26	20.3	CCCCCCCCOc1ccc(-c2c[nH]c([C@@](C)(N)COP(=O)(O)O)n2)cc1		
								CCCCCCCCOc1ccc(-c2c[nH]c([C@@](C)(N)CO)n2)cc1	83	

Compound	Ratio EC50 (Homo sapiens [1])	IC50 [2] [nM]	EC50 [3] [nM]	EC50 [4] [nM]	IC50 [5] [nM]	IC50 [6] [nM]	IC50 [7] [nM]	Ratio IC50 (Homo sapiens [8])	Activity (Mus musculus [9]) [%]	Activity (Mus musculus [10])
CCCCCCCCCCCCC/C=C/[C@@H](O)[C@@H](N)COP(=O)(O)O			3	7.9	0.66	2.4	0.47			
